According to ChEMBL document CHEMBL1154278, “Cassiarins C-E, antiplasmodial alkaloids from the flowers of Cassia siamea” (J Nat Prod, 2009):

Key:
Plasmodium falciparum = assay: Antimalarial activity against Plasmodium falciparum 3D7 by Giemsa staining; assay type: functional, organism-based
How it was run: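 P. falciparum 3D7 clone grown in human erythrocyte culture (Trager–Jensen) in 24-well plates. Compounds dissolved in DMSO (final <0.5%) and diluted in RPMI 1640 with 10% human plasma, 25 mM HEPES and 25 mM NaHCO₃ to final 10, 1, 0.1, 0.01, 0.001 µg/mL. Growth read from MeOH-fixed, Giemsa-stained smears; IC50 = 50% growth inhibition versus untreated control.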

HL-60 (Homo sapiens) = assay: Cytotoxicity against human HL-60 cells

IC50 (Plasmodium falciparum) [µM] | SMILES | IC50 (HL-60 (Homo sapiens)) [µM]
8.6 | CC(=O)Cc1cc(O)cc2oc(C)cc(=O)c12 | > 100
7.3 | Cc1cc2cc(O)cc3c2c(n1)C=C(CC1(C)Cc2nc(C)cc4cc(O)cc(c24)O1)O3 (configuration not stated) [CASSIARIN E] | > 100
3.6 | CC(=O)Cc1cc(O)cc2oc(CC3(C)Cc4nc(C)cc5cc(O)cc(c45)O3)cc(=O)c12 (configuration not stated) [CASSIARIN D] | > 100
4.7 | Cc1cc2cc(=O)cc3oc(C)cc(o1)c23 [ANHYDROBARAKOL] | > 100
24.2 | Cc1cc2cc(O)cc3c2c(n1)CC(C)O3 (configuration not stated) [CASSIARIN C] | > 100
2.3 | Cc1cc2c3c(cc(=O)cc-3o1)CC(C)O2 (configuration not stated) | > 100
